Consider 26 molecules from PubChem BioAssay AID1556 (The Scripps Research Institute Molecular Screening Center, 2009).

The whole screen tested about 290,000 compounds, of which about 1,300 (0.45%) were called active.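 Rule for the calls: active = inhibition above the mean plus 3 SD of all compounds in the same screening run (cut at about 4.5% in these data); inactive = the rest.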 The sample as a whole holds a higher share of actives than the screen did.

For this experiment, the system named is metallo-beta-lactamase IMP-1 (Pseudomonas aeruginosa). In words: inhibition of IMP-1 nitrocefin hydrolysis – biochemical, epi-absorbance readout, Pseudomonas aeruginosa enzyme, primary screen (AID 1556).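 Note: 0% = IMP-1 with DMSO and 100% = DMSO wells lacking enzyme.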 The conditions noted are these: purified IMP-1, nitrocefin hydrolysis, epi-absorbance fluorescence; at 5.6 µM; hits give high values. An outline of the steps:
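System: purified recombinant IMP-1 beta-lactamase. Medium: Zinc- and detergent-supplemented HEPES buffer, pH 7.1. Compound: one 5.6 µM dose […]. Schedule: 15 min preincubation plus 25 min reaction at 25 °C. Technique: Epi-absorbance fluorescence, 480 nm excitation, 530 nm emission.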
As usually defined, the inhibition is the change of the read-out against control, counted positive when it falls. Consider `CC(C)c1ccc(N(C(=O)c2ccco2)C(C(=O)NC2CCCC2)c2cccnc2)cc1` (stereo unspecified), for which the inhibition is -1.29% (inactive). Turning to `CCOc1ccc(NC(=O)N2CC=C(n3c(=O)[nH]c4ccccc43)CC2)cc1`, the inhibition was 6.24% (active). The same measure for `Cc1cc(NC(=O)Nc2ccccc2[N+](=O)[O-])no1`: -1.98% (inactive); for `O=C(COC(=O)c1ccc(N2CCCC2=O)cc1)c1ccc(OC(F)F)cc1`: -0.84% (inactive). As to `Cc1cccc(C)c1NC(=O)N1CC=C(n2c(=O)[nH]c3ccccc32)CC1`, the inhibition is -4.93% (inactive). As for `COCCOC(=O)c1sc(=S)n(CCOC)c1N`, the figure is -0.79% (inactive). As for `CC(C)OCCCNC(=O)C1CC(=O)N(C2CCCCCCC2)C1` (stereo unspecified), the figure is -4.36% (inactive); as for `COc1ccc(C(=O)NN2C(=O)C3C(c4ccccc4)C=CC(c4ccccc4)C3C2=O)cc1` (stereo unspecified), 53.9% (active); as for `CNc1nc(-c2ccccc2)cc(-c2ccccc2)n1`, 2.66% (inactive). Consider `CC1CCN(C(=O)CN(c2ccc(Oc3ccccc3)cc2)S(C)(=O)=O)CC1`, for which the inhibition is -2.25% (inactive). As to `C[n+]1ccc(/C=C/c2c[nH]c3ccccc23)cc1`, the inhibition was 11.3% (active). As for `C/C(=N\Nc1ncc(Cl)cc1Cl)c1cccs1`, the figure is -0.11% (inactive); as for `CCOC(=O)C1=C(c2ccc(OC)cc2)C(=O)c2ccccc2C1=O`, -1.49% (inactive). Take `Cc1cccc(C2=N/C(=C/c3cccs3)C(=O)O2)c1`: the inhibition was -0.41% (inactive). Regarding `CCn1c(SCC(=O)Nc2ccc(C)cc2)nc2nc3c(cc2c1=O)CCCC3`, the inhibition is -2.99% (inactive). With `Cc1ccccc1C(=O)NC(=S)Nc1ccc(N2CCN(C(=O)c3ccccc3)CC2)cc1`, the inhibition was -0.21% (inactive). Consider `O=C(COC(=O)c1c2c(nc3ccccc13)/C(=C\c1cccs1)CCC2)Nc1ccccc1Cl`, for which the inhibition is -3.13% (inactive).

`CCCc1cc(=O)oc2c(C)c(OCC(=O)NCc3ccccn3)ccc12`: the inhibition was -4.36% (inactive). The same measure for `Cc1sc2ncn(CC(=O)NCCCC(=O)N(C)Cc3ccccc3)c(=O)c2c1C`: -3.46% (inactive); for `COc1ccccc1N1CCN(S(=O)(=O)CCNC(=O)c2ccc(OC(C)C)cc2)CC1`: -1.73% (inactive); for `COc1ccc(NC(=O)CCN2C(=O)/C(=C/c3ccc4c(c3)OCO4)SC2=S)cc1`: -3.16% (inactive).

For `COc1ccc(/C=C(\C#N)c2c[nH]c3ccccc23)cc1`, the inhibition was -0.02% (inactive). On to `Oc1ccc2ccc3cccc[n+]3c2c1`, for which the inhibition was 34.3% (active). The same measure for `CSCCC(NC(=O)c1ccc(Cl)cc1Cl)C(=O)NNC(=O)c1csc(N2CCOCC2)n1` (stereo unspecified): -2.46% (inactive); for `CCc1ccc(OCC(=O)NCC(c2ccc(Cl)cc2)N2CCCCC2)cc1` (stereo unspecified): -1.02% (inactive). Consider `CCCN(CCC)c1nc2c(C)cccn2c(=O)c1/C=C1/SC(=S)N(Cc2ccco2)C1=O`, for which the inhibition was 7.59% (active).
